One compound from ChEMBL document CHEMBL4043073, “Boronic Acid Modifications Enhance the Anti-Influenza A Virus Activities of Novel Quindoline Derivatives” (J Med Chem, 2017) can be followed below.

The species named for data set [1] is Canis lupus familiaris. As to the kind of experiment: Inhibition of MAPK signaling-mediated nuclear import of viral RNP in MDCK cells infected with Influenza A virus (A/Puerto Rico/8/34(H1N1)) assessed as p38 phosphorylation at 10 uM preincubated with virus for 1 hr followed by viral infection after 4 hrs by Western blot method relative to control (reference value: 5.1). The class given is cell-based. In outline: (§1)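 PR8 (MOI 1.0) pretreated with compound 1 h at 37 °C, then MDCK cells were kept in infecting medium with 5 or 10 μM for 4 h; ribavirin 50 μg/mL as comparator. Lysates were immunoblotted for phospho-ERK1/2, p38, NF-κB or Akt, with β-actin/GAPDH loading controls and AP/NBT-BCIP detection. Densitometry was normalised to uninfected cells (= 1.0); n = 3.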

In data set [2] the test system is Influenza A virus. As to the kind of experiment: Antiviral activity against Influenza A virus (A/Puerto Rico/8/34(H1N1)) infected in MDCK cells assessed as virus yeild reduction at 10 uM treated post 1 hr of viral adsorption measured at 24 hrs post infection by crystal violet staining based plaque assay. The class given is functional, cell-based. Conditions: A/Puerto Rico/8/1934(H1N1). Summed up: (§2)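 Time-of-addition on MDCK cells, PR8 MOI 1.0, 10 μM compound. Three arms: cells pretreated before infection; compound present during adsorption 1 h at 4 °C; or compound added after removal of unadsorbed virus. Virus yield at 24 h p.i. by plaque assay; n = 3.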

Data set [3] deals with Influenza A virus. The data set can be described thus: Antiviral activity against Influenza A virus (A/Puerto Rico/8/34(H1N1)) infected in Kunming mouse assessed as survival rate at 10 mg/kg/day, po qd for 7 days measured on day 14 post infection (reference value: 30%). In kind it is functional. The following applies: A/Puerto Rico/8/1934(H1N1).
Data set [4] deals with Influenza A virus. The data set can be described thus: Antiviral activity against Influenza A virus (A/Puerto Rico/8/34(H1N1)) infected in MDCK cells assessed as reduction in viral HA titer by measuring reduction in chicken RBC […] after 24 hrs by hemagglutination test. In kind it is functional, cell-based. The following applies: A/Puerto Rico/8/1934(H1N1). Summed up: (§3)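 MDCK cells infected at MOI 3.0 (single-cycle) with PR8, Cal09 or swine H3N2 Minnesota, then treated with compound for 24 h. Supernatant HA titers were read by 2-fold serial dilution with an equal volume of 1% chicken RBCs, 60 min at 4 °C. Expressed as percent of untreated-cell HA titer; IC50 derived; n = 4.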

For data set [5], the species on record is Canis lupus familiaris. As to the kind of experiment: Inhibition of MAPK signaling-mediated nuclear import of viral RNP in MDCK cells infected with Influenza A virus (A/Puerto Rico/8/34(H1N1)) assessed as ERK1/2 phosphorylation at 10 uM preincubated with virus for 1 hr followed by viral infection after 4 hrs by Western blot method relative to control (reference value: 1.4). The class given is cell-based. Summed up: as §1

Data set [6] deals with Influenza A virus. As to the kind of experiment: Antiviral activity against Influenza A virus (A/Puerto Rico/8/34(H1N1)) infected in Kunming mouse assessed as pulmonary viral titer reduction at 10 mg/kg/day, po qd for 4 days measured on day 4 post last dose by crystal violet staining based plaque assay. The class given is functional, organism-based. The following applies: A/Puerto Rico/8/1934(H1N1). Summed up:
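Female 4-week-old Kunming mice infected intranasally with PR8 (4 HAU/mouse). Oral gavage once daily began 2 h post-inoculation; placebo control. Mice euthanised on day 4; lungs homogenised in PBS and titrated by plaque assay on cell monolayers (agarose overlay, 3 days, crystal violet).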

In data set [7] the test system is Influenza A virus. As to the kind of experiment: Antiviral activity against Influenza A virus (A/Puerto Rico/8/34(H1N1)) infected in Kunming mouse assessed as intact columnar epithelium in bronchiole without inflammatory cell infiltration at 10 mg/kg/day, po qd for 4 days by hematoxylin and eosin staining based assay. In kind it is functional, organism-based. Conditions: A/Puerto Rico/8/1934(H1N1).

Data set [8] deals with Influenza A virus. As to the kind of experiment: Antiviral activity against Influenza A virus (A/Puerto Rico/8/34(H1N1)) infected in MDCK cells assessed as virus yeild reduction at 10 uM treated during viral adsorption for 1 hr measured at 24 hrs post infection by crystal violet staining based plaque assay. The class given is functional, cell-based. Conditions: A/Puerto Rico/8/1934(H1N1). In outline:
as §2

For data set [9], the species on record is Canis lupus familiaris. As to the kind of experiment: Inhibition of MAPK signaling-mediated nuclear import of viral RNP in MDCK cells infected with Influenza A virus (A/Puerto Rico/8/34(H1N1)) assessed as p38 phosphorylation at 5 uM preincubated with virus for 1 hr followed by viral infection after 4 hrs by Western blot method relative to control (reference value: 5.1). The class given is cell-based. Summed up: as §1

For data set [10], the species on record is Canis lupus familiaris. The data set can be described thus: Inhibition of NFkappaB activation-mediated viral endocytosis in MDCK cells infected with Influenza A virus (A/Puerto Rico/8/34(H1N1)) assessed as Akt phosphorylation level at 5 uM preincubated with virus for 1 hr followed by viral infection measured after 4 hrs by Western blot method relative to control (reference value: 1.4). The class given is cell-based. In outline:
as §1

The subject of data set [11] is Influenza A virus. As to the kind of experiment: Antiviral activity against Influenza A virus (A/Puerto Rico/8/34(H1N1)) infected in MDCK cells assessed as reduction in virus-induced cytopathic effect after 48 hrs by crystal violet staining based assay. In kind it is functional, cell-based. The following applies: A/Puerto Rico/8/1934(H1N1). Summed up:
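MDCK cells infected with PR8 at MOI 0.1; compounds added in triplicate after inoculum removal. After 48 h cells were fixed with 4% formaldehyde and stained with 0.1% crystal violet. Dye was methanol-solubilised and read at 570 nm; IC50 was the concentration halving CPE.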

In data set [12] the test system is Influenza A virus. The data set can be described thus: Antiviral activity against Influenza A virus H3N2 strain (A/swine/Minnesota/02719/2009) infected in MDCK cells assessed as reduction in viral HA titer by measuring reduction in chicken RBC […] after 24 hrs by hemagglutination test. The class given is functional, cell-based. Summed up: as §3
The test system of data set [13] is Influenza A virus. As to the kind of experiment: Antiviral activity against Influenza A virus (A/Puerto Rico/8/34(H1N1)) infected in A549 cells assessed as reduction in localization of viral NP protein in nucleus at 10 uM preincubated with virus at 37 degC for 1 hr followed by viral adsorption at 4 degC for 1 hr and subsequent infection in A549 cells measured at 2 to 4 hrs post infection by FITC-staining based immunofluorescence microscopic method. The class given is functional, cell-based. The following applies: A/Puerto Rico/8/1934(H1N1). In outline:
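PR8 (MOI 1.0) pretreated with 10 μM compound 1 h at 37 °C, adsorbed 1 h at 4 °C, then A549 cells were kept in infecting medium with 10 μM compound. Fixed with 4% paraformaldehyde at 2 or 4 h p.i., permeabilised with Triton X-100 and blocked. Anti-NP plus FITC secondary, confocal imaging; nuclear NP intensity per unit area quantified (n = 30 images).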

Data set [14] can be described thus: Antiviral activity against Influenza A virus (A/California/04/2009(H1N1)) infected in MDCK cells assessed as virus yeild reduction preincubated with virus at 37 degC for 1 hr followed by viral infection for 1 hr measured after 3 days by crystal violet staining based plaque assay. The class given is functional, cell-based. In outline: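 Plaque reduction: about 50–100 PFU/well of PR8, Cal09 or Minnesota preincubated with compound (0–10 μM) 1 h at 37 °C. Mixture then adsorbed to MDCK monolayers 1 h at 4 °C. Overlay was DMEM with 1.5% agarose, DEAE-dextran and 1 μg/mL TPCK-trypsin for 3 days at 37 °C. Glutaraldehyde fix, crystal violet stain, plaque count; IC50 derived; n = 4.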

Data set [15] in a line: Selectivity index, ratio of CC50 for MDCK cells to IC50 for Influenza A virus (A/Puerto Rico/8/34(H1N1)) infected in MDCK cells by plaque assay. In kind it is toxicity, cell-based. The following applies: dog, read-out: Ratio CC50/IC50.
Data set [16] can be described thus: Drug uptake in human A549 cell nucleus at 20 uM after 4 hrs by DAPI staining based confocal microscopic analysis. In kind it is ADME. The following applies: a549, 4 h. Summed up:
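A549 cells incubated with 20 μM compound 4 h at 37 °C, then fixed and DAPI-stained. Compound intrinsic fluorescence located by confocal microscopy.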

pIC50: −log10 of the molar value. The source made the active and inactive calls. The calls are words filed in the database; no cut-off is given here.

For `O=C(Nc1ccccc1Nc1c2ccccc2nc2c1[nH]c1ccccc12)c1cccc(B(O)O)c1`, the fold change (FC) turned out to be 2.5 in [1], 0.6 in data set [5], 3.3 in data set [9] and 1.2 in data set [10]. Moreover, the outcome in [2] was inactive. Besides, the survival at 10 mg/kg/day in data set [3] was 90%. Further, the Activity result in [4] and in data set [12] was “Dose-dependent effect” in each case. Also, the pIC50 was 5.60 in data set [4], 5.29 in [11], 5.52 in [12] and 5.43 in [14]. In addition, the outcome in data set [6], in data set [7], in data set [8] and in data set [13] was Active. In data set [15], the selectivity ratio lay in the range of 56.8 to 64.6. In [16], the Drug uptake entry was “Not Active”.
